Assay results: ChEMBL document CHEMBL1144917, “Synthetic, nondegradable diadenosine polyphosphates and diinosine polyphosphates: their effects on insulin-secreting cells and cultured vascular smooth muscle cells” (J Med Chem, 2003)

Key:
[1] = species: Rattus norvegicus; test: Percent of compound radioactivity ([3H]-Ap4A Degradation), in presence of added Ap(s)pCH2pp(s)A, in heparinized rat plasma; type: functional; set-up: concentration or dose not given beside the values
Method in brief: (§1)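 Heparinized rat plasma (40 μL) incubated 15 min with 10 nM [3H]Ap4A plus 3 μL saline or 3 μL of a 1 mM analogue solution. Products resolved by TLC on silica gel in dioxane/conc. ammonia/water (6:1:4) alongside unlabeled standards, and spots scintillation counted. Reported as percent of radioactivity per species; mean ± SE of two experiments.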

[2] = system: INS1; test: Percent of compound radioactivity ([3H]-Ap4A Degradation), determined in the incubation medium of INS-1 cell membranes; type: functional, cell-based; set-up: concentration or dose not given beside the values
Method in brief: (§2)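 Membranes from half-confluent INS-1 cells incubated 10 min at 37 °C in KRH buffer with 5.6 mM glucose, 0.31 μM [3H]Ap4A, with or without 30 μM unlabeled nucleotide. Medium aliquot mixed with unlabeled standards, TLC on silica gel in dioxane/conc. ammonia/water (6:1:4) for 2 h. UV-located spots cut out and scintillation counted. Reported as percent of radioactivity per species; mean ± SE of two experiments.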

[3] = system: INS1; test: Percent of compound radioactivity ([3H]-Ap4A Degradation), in presence of added Ap(s)pCH2pp(s)A, in the incubation medium of INS-1 cell membranes; type: functional, cell-based; method in brief: as §2
[4] = species: Rattus norvegicus; test: Percent of compound radioactivity ([3H]-Ap4A Degradation) in heparinized rat plasma (saline); type: functional; method in brief: as §1
[5] = system: INS1; test: Percent of compound radioactivity ([3H]-Ap4A Degradation), in presence of added Ap4A, in the incubation medium of INS-1 cell membranes; type: functional, cell-based; set-up: concentration or dose not given beside the values; method in brief: as §2
[6] = species: Rattus norvegicus; test: Percent of compound radioactivity ([3H]-Ap4A Degradation), in presence of added Ap(s)pCHClpp(s)A, in heparinized rat plasma; type: functional; set-up: concentration or dose not given beside the values; method in brief: as §1
[7] = system: INS1; test: Percent of compound radioactivity ([3H]-Ap4A Degradation), in presence of added Ap(s)pCHClpp(s)A, in the incubation medium of INS-1 cell membranes; type: functional, cell-based; method in brief: as §2

Row | Structure (SMILES) | Radioactivity [1] [%] | Radioactivity [2] [%] | Radioactivity [3] [%] | Radioactivity [4] [%] | Radioactivity [5] [%] | Radioactivity [6] [%] | Radioactivity [7] [%]
1 | Nc1ncnc2c1ncn2[C@@H]1O[C@H](COP(=O)(O)OP(=O)(O)OP(=O)(O)O)[C@@H](O)[C@H]1O | 37.6 | 8.4 | 8.2 | 42.1 | 4 | 40.5 | –
2 | Nc1ncnc2c1ncn2[C@@H]1O[C@H](COP(=O)(O)OP(=O)(O)OP(=O)(O)OP(=O)(O)OC[C@H]2O[C@@H](n3cnc4c(N)ncnc43)[C@H](O)[C@@H]2O)[C@@H](O)[C@H]1O | 31.6 | 52.4 | 54.9 | 21.5 | 70 | 26.5 | 61.3
3 | Nc1ncnc2c1ncn2[C@@H]1O[C@H](CO)[C@@H](O)[C@H]1O | < 1 | 22.4 | 19.4 | < 1 | 15.1 | < 1 | 14.3
4 | Nc1ncnc2c1ncn2[C@@H]1O[C@H](COP(=O)(O)OP(=O)(O)O)[C@@H](O)[C@H]1O | 27.4 | 11.3 | 9.3 | 22.3 | 7.8 | 30.6 | 8.8
5 | Nc1ncnc2c1ncn2[C@@H]1O[C@H](COP(=O)(O)O)[C@@H](O)[C@H]1O | 1.98 | 5.3 | – | 2.4 | 0.8 | 2.31 | –
